Source: ChEMBL document CHEMBL2093137, “WHO-TDR NTD Screening”
In brackets after ≈: the same amount, converted by molar mass.

Tests used:
Schistosoma mansoni = test: WHO-TDR: Schistosomiasis; assay type: functional; design: concentration or dose not given beside the values
Outline: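 Percent inhibition and IC50 describe activity against whole Schistosoma mansoni worms of the Puerto Rican strain, tested as larvae and/or adults. The compounds screened were a diverse set of 10,000 from Life Chemicals, filtered for drug-likeness and reactive groups. Testing followed previously published standard procedures, with a reference drug as positive control.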

Leishmania infantum = test: WHO-TDR: Leishmaniasis; assay type: functional, organism-based, Mus musculus; conditions: Macrophage
Outline: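 IC50 values describe antiparasitic potency in this whole-organism screen. Leishmania infantum MHOM/MA(BE)/67 amastigotes were tested inside murine peritoneal macrophages against a 10,000-compound diverse Life Chemicals library. A reference drug served as positive control.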

[1] = tested on: Trypanosoma brucei brucei; test: WHO-TDR: Human African Trypanosomiasis (HAT); assay type: functional, organism-based; conditions: Squib-427
Outline: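 Following previously published standard procedures, with reference drugs as positive controls, a whole-organism assay was run against bloodstream-form Trypanosoma brucei, Squib 427 strain. The compounds, 10,000 in all, came from a diverse Life Chemicals library filtered for drug-likeness and reactive groups. Reported values are IC50 for antiparasitic potency.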

Plasmodium falciparum K1 = test: WHO-TDR: Malaria; assay type: functional, organism-based, Homo sapiens; conditions: Erythrocyte
Outline: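 Life Chemicals supplied the diverse library of 10,000 compounds, which had been filtered for drug-likeness and reactive groups. Each was screened against the K1 strain of Plasmodium falciparum at its intra-erythrocytic stage in human red blood cells, using previously published standard procedures and a reference drug as positive control. The table reports IC50 for antiplasmodial potency.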

Onchocerca lienalis = test: WHO-TDR: Onchocerciasis; assay type: functional; design: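 at 12.5 µM on microfilariae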
Outline: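 Percent inhibition and IC50 describe activity against microfilariae of Onchocerca ochengi or Onchocerca lienalis, used as animal-pathogen substitutes for the human parasite. The compounds tested made up a 10,000-member diverse library from Life Chemicals.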

Trypanosoma cruzi = test: WHO-TDR: Chagas disease; assay type: functional, organism-based, Homo sapiens; conditions: MRC5
Outline: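 Intracellular amastigotes of the Trypanosoma cruzi Tulahuen CL2 beta-galactosidase strain, grown in MRC-5SV2 human lung fibroblast host cells, were tested in a whole-organism screen. The compounds came from a 10,000-member diverse Life Chemicals library that had been filtered for drug-likeness and reactive groups. Previously published standard procedures were followed, with a reference drug as positive control, and potency is reported as IC50.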

[2] = WHO-TDR: Cytotoxicity; assay type: toxicity, cell-based; conditions: human, MRC5 cells

| Compound | IC50 (Leishmania infantum) | IC50 [1] | IC50 (Plasmodium falciparum K1) | % Inhibition (Schistosoma mansoni) | % Inhibition (Onchocerca lienalis) | IC50 (Trypanosoma cruzi) | IC50 [2] |
| --- | --- | --- | --- | --- | --- | --- | --- |
| O=C(CSc1ccc2nnc(-c3ccccn3)n2n1)NCC1CCCO1 (centres undefined) | 0.392 µg/mL (≈ 1.06 µM) | 3.3 µg/mL (≈ 8.9 µM) | 3.16 µg/mL (≈ 8.53 µM) | 0% | 0% | 5.24 µg/mL (≈ 14.1 µM) | > 11.1 µg/mL |
| O=C(CSc1nc2ccccc2nc1O)Nc1ccccc1C(=O)c1ccccc1 | 1.97 µg/mL (≈ 4.75 µM) | > 12.5 µg/mL | > 12.5 µg/mL | 0% | 26.7% | > 12.5 µg/mL | > 12.5 µg/mL |
| CN(C)CCCN(C(=O)c1ccc(Br)s1)c1nc2cc3c(cc2s1)OCCO3 | 5.04 µg/mL (≈ 10.4 µM) | 5.04 µg/mL (≈ 10.4 µM) | 2.42 µg/mL (≈ 5.02 µM) | 0% | 6.7% | 0.933 µg/mL (≈ 1.93 µM) | 3.06 µg/mL (≈ 6.35 µM) |
| CCOC(=O)c1c(NC(=O)C(C)n2c(-n3nc(C)cc3C)nc(CC)cc2=O)sc2c1CCC2 (centres undefined) | 4.7 µg/mL (≈ 9.71 µM) | 4.64 µg/mL (≈ 9.6 µM) | 2.96 µg/mL (≈ 6.11 µM) | 0% | 0% | 0.57 µg/mL (≈ 1.18 µM) | > 14.5 µg/mL |
| O=C(Cc1ccccc1)Nc1nnc(SCC(=O)NC2CCCC2)s1 | 3.96 µg/mL (≈ 10.5 µM) | 0.382 µg/mL (≈ 1.01 µM) | 0.609 µg/mL (≈ 1.62 µM) | 0% | 6.7% | 4.16 µg/mL (≈ 11.1 µM) | 3.82 µg/mL (≈ 10.1 µM) |
| O=C(Nc1ccc(-c2cn3c(n2)SCC3)cc1)C1CCCC1 | 0.304 µg/mL (≈ 0.97 µM) | > 9.4 µg/mL | 9.4 µg/mL (≈ 30 µM) | 0% | 0% | > 9.4 µg/mL | > 9.4 µg/mL |
| COc1ccccc1N1CCN(C(CNS(=O)(=O)c2cccs2)c2cccnc2)CC1 (centres undefined) | > 13.8 µg/mL | > 13.8 µg/mL | 6.66 µg/mL (≈ 14.5 µM) | 0% | 66.7% | 0.559 µg/mL (≈ 1.22 µM) | > 13.8 µg/mL |
| COc1ccccc1NC(=O)Nc1nc(CC(=O)N2CCN(c3cccc(C(F)(F)F)c3)CC2)cs1 | > 15.6 µg/mL | 3.43 µg/mL (≈ 6.59 µM) | 4.27 µg/mL (≈ 8.23 µM) | 0% | 0% | 0.93 µg/mL (≈ 1.79 µM) | > 15.6 µg/mL |

Further lines, with some results ahead:

| IC50 (Leishmania infantum) | IC50 [1] | IC50 (Plasmodium falciparum K1) | Compound | % Inhibition (Schistosoma mansoni) | % Inhibition (Onchocerca lienalis) | IC50 (Trypanosoma cruzi) | IC50 [2] |
| --- | --- | --- | --- | --- | --- | --- | --- |
| 0.791 µg/mL (≈ 1.49 µM) | 0.483 µg/mL (≈ 0.911 µM) | 1.16 µg/mL (≈ 2.2 µM) | Cc1onc(-c2ccccc2Cl)c1C(=O)Nc1nnc(SCC(=O)Nc2ccc3c(c2)OCO3)s1 | 0% | 13.3% | 3.2 µg/mL (≈ 6.05 µM) | 2.1 µg/mL (≈ 3.96 µM) |
| 4.74 µg/mL (≈ 12.4 µM) | 4.74 µg/mL (≈ 12.4 µM) | 1.14 µg/mL (≈ 3 µM) | Cc1csc(NC(=O)CSc2nnc(NC(=O)c3ccco3)s2)n1 | 0% | 0% | 5.1 µg/mL (≈ 13.4 µM) | 5.73 µg/mL (≈ 15 µM) |
| > 10.4 µg/mL | > 10.4 µg/mL | > 10.4 µg/mL | Cc1c(Cl)ccc2sc(NC(=O)c3ccc(N(C)C)cc3)nc12 | 0% | 50% | > 10.4 µg/mL | > 10.4 µg/mL |
| 0.304 µg/mL (≈ 0.654 µM) | > 9.4 µg/mL | 9.4 µg/mL (≈ 20.2 µM) | CCOC(=O)Cn1/c(=N/C(=O)c2ccc(N3C(=O)CCC3=O)cc2)sc2c(C)cc(C)cc21 | 0% | 13.3% | > 9.4 µg/mL | > 9.4 µg/mL |
| 2.73 µg/mL (≈ 5.85 µM) | > 8.44 µg/mL | > 8.44 µg/mL | COc1ccc(Cl)cc1NC(=O)CSc1nnc(NC(=O)Cc2ccc(F)cc2)s1 | 100% | 0% | > 8.44 µg/mL | > 8.44 µg/mL |
| 5.12 µg/mL (≈ 12 µM) | 0.383 µg/mL (≈ 0.902 µM) | 1.2 µg/mL (≈ 2.82 µM) | O=C(CSc1nnc(NC(=O)c2cccs2)s1)NCc1ccccc1Cl | 16.7% | 13.3% | 4.32 µg/mL (≈ 10.2 µM) | 4.21 µg/mL (≈ 9.91 µM) |
| > 9.82 µg/mL | 3.69 µg/mL (≈ 7.54 µM) | 4.26 µg/mL (≈ 8.71 µM) | CN(CC1CCCO1)S(=O)(=O)c1ccc(C(=O)Nc2nc3cc4c(cc3s2)OCCO4)cc1 (centres undefined) | 100% | 20% | 5.16 µg/mL (≈ 10.5 µM) | > 9.82 µg/mL |
| 4.87 µg/mL (≈ 9.71 µM) | 0.487 µg/mL (≈ 0.971 µM) | > 9.73 µg/mL | CN(CC1CCCO1)S(=O)(=O)c1ccc(C(=O)Nc2nc3c(s2)CSc2ccccc2-3)cc1 (centres undefined) | 41.7% | 13.3% | 0.521 µg/mL (≈ 1.04 µM) | 3 µg/mL (≈ 5.99 µM) |
| 3.96 µg/mL (≈ 10.7 µM) | 0.382 µg/mL (≈ 1.03 µM) | 0.609 µg/mL (≈ 1.64 µM) | CN(C)CCCN(C(=O)Cc1ccccc1)c1nc2ccc(F)cc2s1 | 58.3% | 0% | 4.16 µg/mL (≈ 11.2 µM) | 3.81 µg/mL (≈ 10.3 µM) |
